Screens (PubChem BioAssay)
This is a sample that favours compounds with a hit; in the whole collection about 2.5% have one here.
mABHD4 FP: ABHD4 inhibitors, primary screen, biochemical, fluorescence polarization, mouse; purified mABHD4, FP-Rh probe fluorescence polarization; (Lyso)-N-acylphosphatidylethanolamine lipase (Mus musculus), Q8VD66; inhibition, % at 8.92 µM; 0.54% of 370,000 active;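 active means inhibition exceeding the mean over every tested compound plus 3 SD, cut at about 30% in these data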;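 further: 0% = plate median of compound wells and 100% = S159A mutant with DMSO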
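Assay system: mouse ABHD4 enzyme, wild type / Also added: fluorescent activity-based probe FP-Rh / Doses: single nominal dose of 8.92 µM, 0.89% DMSO final / Timing: 45 min compound pre-incubation plus 60 min probe step, 25 °C / Signal: FP readout, ex 525 nm / em 598 nm / Control set: S159A mutant/DMSO as 100%, compound-well median as 0%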
PRMT1 FP inh: PRMT1 methyltransferase inhibitors, primary screen, biochemical, fluorescence polarization; recombinant PRMT1, activity-based probe fluorescence polarization; inhibition, % at 2.79 µM; 1.3% of 370,000 active; AID 652257, 2013;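 active means inhibition above about 21% made by adding two undisclosed values, limit read from the data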
SIAE inh: human SIAE inhibitors, primary screen, biochemical, fluorescence polarization, FP-Rh probe, 1536-well HTS | SIAE FP-Rh probe binding | inhibition, % at 9.66 µM | 0.69% of 370,000 active | AID 1053197, 2014;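 active means inhibition above a cutoff: mean of compounds within the control limits plus 3 SD of those, cut at about 17% in these data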;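 further: 0% = plate median of compound wells and 100% = probe without SIAE protein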
HTRA1 inh: HTRA1 serine protease inhibitors, primary screen, biochemical, fluorescence polarization, HTS; 0.5% of 340,000 active; recombinant HTRA1, FP-rhodamine activity-based probe; Q92743; inhibition, % at 5.96 µM; in the data active means inhibition above about 36%;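 further: 0% = enzyme with DMSO and 100% = wells lacking enzyme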
Target sequence (Q92743 whole entry, looked up): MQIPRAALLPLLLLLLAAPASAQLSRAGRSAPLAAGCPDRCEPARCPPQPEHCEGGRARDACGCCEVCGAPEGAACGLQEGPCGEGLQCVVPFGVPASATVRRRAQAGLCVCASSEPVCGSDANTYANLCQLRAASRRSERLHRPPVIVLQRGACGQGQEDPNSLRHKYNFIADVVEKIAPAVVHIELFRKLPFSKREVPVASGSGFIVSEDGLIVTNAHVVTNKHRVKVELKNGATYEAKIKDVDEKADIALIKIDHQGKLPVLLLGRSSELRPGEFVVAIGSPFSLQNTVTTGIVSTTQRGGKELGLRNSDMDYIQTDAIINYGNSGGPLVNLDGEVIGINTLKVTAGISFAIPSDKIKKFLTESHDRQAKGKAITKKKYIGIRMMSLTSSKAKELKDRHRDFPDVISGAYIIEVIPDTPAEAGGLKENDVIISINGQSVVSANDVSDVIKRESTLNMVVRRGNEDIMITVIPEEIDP
TCR CD3 inh: inhibitors of human TCR-CD3 interaction, primary screen, biochemical, fluorescence, TAMRA-labeled TCR probe; AID 651800, 2012; 0.37% of 360,000 active; T-cell receptor (TCR); inhibition, % at 9.4 µM;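 further: recombinant mutant TCR 2C K166C tagged with TAMRA read by polarization; 0% = receptor in buffer alone and 100% = receptor with positive control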
HTRA1 inh conf: HTRA1 protease inhibitors, retest, confirmation, biochemical, fluorescence polarization. shares compounds with HTRA1 inh. recombinant HTRA1, FP-rhodamine activity-based probe. inhibition, % at 5.96 µM. 66% of 1,600 active;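 active means mean inhibition over three repeats above a set limit taken from the earlier primary screen, cut at about 37% in these data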;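 further: 0% = HTRA1 with DMSO and 100% = wells lacking HTRA1; inhibitors block probe binding so polarization drops and inhibition rises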
BSA TAMRA ctr: compounds interfering with TAMRA-BSA probe, counter-screen for TCR-CD3 interaction inhibitor project, biochemical, fluorescence, TAMRA-labeled BSA; 10% of 1,200 active; shares compounds with TCR CD3 inh; AID 652035, 2013; inhibition, % at 9.4 µM; TAMRA-labeled BSA probe fluorescence counterscreen; in the data active means inhibition above about 23%;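 further: 0% = buffer low control and 100% = reference high control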
TCR-CD3 inh conf: TCR-CD3 interaction inhibitors, retest, confirmation, biochemical, fluorescence, TAMRA-labeled TCR probe. shares compounds with TCR CD3 inh. TAMRA-labeled TCR probe fluorescence binding assay. 48% of 1,200 active. inhibition, % at 9.4 µM. AID 652036, 2013
PRMT1 confirm: PRMT1 methyltransferase inhibitors, confirmation, biochemical, fluorescence polarization, triplicate. recombinant His-PRMT1, activity-based probe fluorescence polarization. inhibition, % at 2.79 µM. 42% of 3,300 active. shares compounds with PRMT1 FP inh. AID 687036, 2013;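 active means mean inhibition across replicates above the hit cutoff derived for the earlier primary screen, cut at about 22% in these data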
ABHD4 confirm: ABHD4 inhibitors, retest, confirmation, biochemical, fluorescence polarization, mouse. 55% of 1,800 active. shares compounds with mABHD4 FP. purified mABHD4, FP-Rh probe fluorescence polarization. inhibition, % at 8.92 µM;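 active means mean inhibition across replicates above the hit cutoff set in the primary screen, cut at about 30% in these data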;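 further: 0% = wild-type ABHD4 with DMSO and 100% = catalytically dead S159A mutant with DMSO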
SIAE inh conf: human SIAE inhibitors, retest, confirmation, biochemical, fluorescence polarization, FP-Rh probe, triplicate; shares compounds with SIAE inh; SIAE FP-Rh activity-based probe; inhibition, % at 9.66 µM; 13% of 2,300 active; AID 1117263, 2014;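 active means mean inhibition of the replicates above the hit cutoff set in the primary screen, cut at about 17% in these data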;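 further: 0% = SIAE with DMSO and probe and 100% = probe without SIAE; inhibitors lower polarization as more probe stays unbound to SIAE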
Starred values were filed as active, the others as inactive; · = no result shown; + = active, no number. Unless noted, no stated cut-off is given here; in the data, active means inhibition above about 19%; inactive means the rest.

SMILES	mABHD4 FP	PRMT1 FP inh	SIAE inh	HTRA1 inh	TCR CD3 inh	HTRA1 inh conf	ABHD4 confirm	SIAE inh conf	others
Cc1cc(S(=O)(=O)Nc2ccc(C(=O)N3CCN(c4ccccc4O)CC3)cc2)ccc1F	-6	-2	-2	-7	-6	·	·	·
Cc1ccn2c(=O)nc(SCC(=O)N3CCC(Cc4ccccc4)CC3)nc2c1	6	-1	-4	-6	8	·	·	·
CCC/C(C)=N/NC(=O)c1ccccc1O	5	-1	1	8	5	·	·	·
CC(=O)NC(c1ccc(C)cc1)c1cc(Cl)c2cccnc2c1O (stereo not given)	21	-2	20*	62*	-4	76*	·	17
Cc1ccc(Cc2c(-c3ccc(C)cc3)nc3ccc(Br)cn23)cc1	0	0	-5	-41	4	·	·	·
CC(C1SC(=S)NC1=O)C1SC(=S)NC1=O (stereo not given)	46*	89*	-3	60*	7	47*	20	·	PRMT1 confirm=51*
C/C(=N\NC(=O)c1ccncc1)c1ccc(N2CCOCC2)cc1	6	-2	-1	3	0	·	·	·
CCc1ccc2[nH]c3nc(N/N=C/c4ccc(O)cc4O)nnc3c2c1	16	-1	30*	61*	11	63*	·	29*
CC(=O)C(=Nc1ccccc1Cl)NNc1ccc(Cl)cc1	43*	71*	18*	47*	-1	-18	-18	1
COc1cccc(-n2c(SCc3cc(=O)oc4cc(O)c(O)cc34)nc3ccccc3c2=O)c1	25	10	32*	67*	19*	76*	·	-13	BSA TAMRA ctr=-13;TCR-CD3 inh conf=32*
C/C(=N\NC(=O)c1cc2ccccc2cc1O)c1cc2ccccc2o1	26	-3	17*	36*	5	10	·	10
CC(=O)NC(c1ccc(C(C)C)cc1)c1ccc2cccnc2c1O (stereo not given)	13	-5	23*	66*	-1	75*	·	29*
O=c1[nH]c2ccc(Cl)cc2c(-c2ccccc2)c1SC(=S)N1CCOCC1	6	27*	-9	42*	7	-26	·	·	PRMT1 confirm=16
O=C(c1ccccc1)c1ccc2nc(-c3ccco3)c(-c3ccco3)nc2c1	44*	34*	25*	45*	13	191*	21	1
COc1ccc(N/N=C(/N=Nc2nc(C)cc(=O)[nH]2)c2ccccc2)cc1	40*	6	9	71*	-3	76*	42*	·
COc1cc(OC)c(NC(=O)C(Sc2nc(C)cc(C)c2C#N)c2ccccc2)cc1Cl (stereo not given)	0	3	12	·	4	·	·	·
COc1cccc(C(=O)Oc2ccc(/C=N/Nc3ccc(C(=O)O)cc3)cc2OC)c1	13	8	9	5	2	·	·	·
CCOc1c(Cl)cc(CNc2ccc(N3CCCC3)cc2)cc1OC	24	5	21*	50*	7	16	·	11
COc1cccc2c1C(=O)c1c(O)c3c(c(O)c1C2=O)CC(O)(C(C)=O)CC3OC1CC(N(C)C)C(O)C(C)O1 (stereo not given)	72*	193*	64*	68*	156*	68*	61*	54*	BSA TAMRA ctr=176*;TCR-CD3 inh conf=145*;PRMT1 confirm=154*
CCn1c2ccccc2c2cc(NC(=O)c3cccc([N+](=O)[O-])c3)ccc21	-2	1	8	-3	-3	·	·	·
CNc1oc(-c2ccccc2F)nc1S(=O)(=O)c1ccc(C)cc1	-1	0	8	-6	5	·	·	·
COc1ccc(CC(=O)Nc2nccs2)cc1OC	0	1	5	2	0	·	·	·
C=CCn1c(CNC(=O)c2cccs2)nnc1SCC(=O)Nc1ccc(C(=O)O)cc1	-6	-1	8	4	-5	·	·	·
Nc1scc2c(C(=O)N/N=C/c3ccc(Cl)cc3)nn(-c3ccccc3)c(=O)c12	44*	22*	12	41*	12	-4	20	·
NS(=O)(=O)c1ccc(N/N=C/c2ccc(O)c(O)c2O)c([N+](=O)[O-])c1	60*	46*	37*	78*	59*	67*	62*	11	BSA TAMRA ctr=-10;TCR-CD3 inh conf=74*;PRMT1 confirm=79*
SMILES	mABHD4 FP	PRMT1 FP inh	SIAE inh	HTRA1 inh	TCR CD3 inh	HTRA1 inh conf	ABHD4 confirm	SIAE inh conf	others
Oc1c(Br)cc(Br)cc1CNc1cccc2cccnc12	56*	12	32*	70*	6	32	-10	15
CCCCCCN1CCN(C2CN(Cc3cn(Cc4ccc(C(F)(F)F)cc4)nn3)S(=O)(=O)C2)CC1 (stereo not given)	-1	-3	-1	·	2	·	·	·
CC1(C)CC(=O)C(C=Nc2ccc(O)cc2)=C(O)C1	26	5	-6	2	8	·	·	·
N#CC1=C(N)Oc2ccc3ccc(O)cc3c2C1c1ccsc1 (stereo not given)	132*	83*	126*	126*	70*	58*	88*	63*	BSA TAMRA ctr=72*;TCR-CD3 inh conf=53*;PRMT1 confirm=16
COc1ccc(O)c(/C=N/NC(=S)Nc2cccc(S(=O)(=O)N(C)C)c2)c1	3	-1	33*	38*	14	19	·	-6
O=[N+]([O-])c1ccccc1NC(=S)N/N=C/c1ccc(O)c(O)c1	51*	8	8	80*	20*	73*	36*	·	BSA TAMRA ctr=-16;TCR-CD3 inh conf=20*
O=C(Nc1cccc(C(F)(F)F)c1)O[C@@H]1CC[C@@]23CCCN2C(=O)CCC[C@H]3C1	-4	-4	-5	·	·	·	·	·
O=C1c2cccc3c(O)ccc(c23)C(=O)N1Cc1ccccc1	75*	174*	42*	66*	59*	46*	80*	49*	BSA TAMRA ctr=74*;TCR-CD3 inh conf=57*
Oc1ccc(/C=N/Nc2ccnc3cc(Cl)ccc23)c(O)c1O	38*	15	41*	66*	20*	65*	56*	33*	BSA TAMRA ctr=-16;TCR-CD3 inh conf=22*
CCOC(=O)CCc1n[nH]c(=O)[nH]c1=O	0	-2	5	3	-3	·	·	·
